In ChEMBL document CHEMBL1155784, “Aromatic 2-chloroethyl urea derivatives and bioisosteres. Part 2: Cytocidal activity and effects on the nuclear translocation of thioredoxin-1, and the cell cycle progression” (2008) one finds Activity and GI50 data, which are given here for 42 compounds.

Calls of active or inactive are those of the source. The rule behind the calls is not given here.

The test system of assay [1] is MCF7. Nature of the assay: Cell cycle arrest in human MCF7 cells assessed as G2/M phase accumulation at 2 times GI50 after 24 hrs by flow cytometry.
Assay [2] concerns MCF7. Nature of the assay: Cell cycle arrest in human MCF7 cells assessed as S phase accumulation at 2 times GI50 after 24 hrs by flow cytometry.
Assay [3] has as its system MCF7. Nature of the assay: Cell cycle arrest in human MCF7 cells assessed as G0/G1 phase accumulation at 2 times GI50 after 24 hrs by flow cytometry.
For assay [4], the system named is M21. Nature of the assay: Inhibition of nuclear translocation of thioredoxin 1 in human M21 cells at 5 uM after 18 hrs by immunocytochemistry. Type of assay: functional, cell-based. In short, it runs like this: (§1)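 M21 cells seeded on fibronectin-coated coverslips, held 18 h at 37 °C, then treated with compounds (5–50 µM; reference agents 0.1–40 µM) or 0.1% DMSO. Fixed in 3.7% formaldehyde, permeabilized with 0.1% saponin, and blocked in 3% BSA. Stained 1 h at 37 °C with anti-thioredoxin-1 monoclonal (1/200), then with Alexa-488 anti-mouse IgG plus DAPI for nuclei.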

The subject of assay [5] is MCF7. Nature of the assay: Growth inhibition of human MCF7 cells after 48 hrs by sulforhodamine B assay. Type of assay: functional. As to conditions: for GI50: MCF7, 48 h. Summed up:
(§2)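 NCI-style sulforhodamine B assay. HT-29 (5×10³), M21 or MCF-7 (3.5×10³) cells were grown 24 h, then given DMSO-solubilized drug at 100 to 0.7 µM final (DMSO <0.5%) for 48 h. Fixed in cold 10% TCA, stained with 0.1% SRB, read at 585 nm after subtracting a day-0 plate. Inhibition is relative to DMSO controls; GI50 from at least triplicate runs.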

The subject of a further assay is HT-29. Nature of the assay: Growth inhibition of human HT29 cells after 48 hrs by sulforhodamine B assay. Type of assay: functional. As to conditions: for GI50: HT-29, 48 h. In short, it runs like this:
as §2

Assay [6] has as its system M21. Nature of the assay: Growth inhibition of human M21 cells after 48 hrs by sulforhodamine B assay. Type of assay: functional. As to conditions: for GI50: M21, 48 h. In short, it runs like this: as §2
In assay [7] the test system is M21. Nature of the assay: Inhibition of nuclear translocation of thioredoxin 1 in human M21 cells at 50 uM after 18 hrs by immunocytochemistry. Type of assay: functional, cell-based. In short, it runs like this:
as §1

As for `CC(C)(C)c1ccc(NC2=NCCO2)cc1`, the figures for the Activity in the assay with MCF7 [1], with MCF7 [2] and with MCF7 [3] were 74%, 11% and 15%, respectively. The outcome in the assay with M21 [4] was inactive.
As for `O=C(CCl)NC(=O)NC1C2CC3CC(C2)CC1C3` (centres undefined), the GI50 in the assay with MCF7 [5] was determined as 6.2 µM; in the assay with HT-29, 5.1 µM; in the assay with M21 [6], 3.2 µM.
Consider `c1cc(NC2=NCCO2)cc(OC2CCCC2)c1`, for which the Activity is recorded as 6% in the assay on MCF7 [1], 17% with MCF7 [2] and 77% with MCF7 [3]. Also, the values for the GI50 with MCF7 [5], in the assay on HT-29 and in the assay on M21 [6] were 62.1 µM, 52.2 µM and 76.9 µM, respectively. Besides, the outcome with M21 [7] was Active.
With `CCNC(=O)Nc1ccc(C2CCCCC2)cc1`, the result with MCF7 [5], in the assay on HT-29 and in the assay with M21 [6] was inactive.
Take `O=C(CCl)NC(=O)Nc1ccc(Oc2ccccc2)cc1`: the GI50 with MCF7 [5] came to 4.2 µM; with HT-29, 3.6 µM; in the assay on M21 [6] it was 4.2 µM. In addition, in the assay on M21 [4], the result was inactive.
Turning to `Cc1ccc(NC(=O)NCCCl)cc1`, the outcome with M21 [7] was Active.
For `O=C(CCl)NC(=O)Nc1cccc(OC2CCCC2)c1`, the Activity is recorded as 13% in the assay on MCF7 [1], 34% in the assay with MCF7 [2] and 53% with MCF7 [3]. For the same compound, the figures for the GI50 in the assay with MCF7 [5], with HT-29 and in the assay on M21 [6] were 6.2 µM, 3.1 µM and 3.5 µM, respectively. Further, in the assay on M21 [4], the outcome was Active.
As to `O=C(CCl)NC(=O)Nc1ccc(-c2ccccc2)cc1`, the results for the GI50 with MCF7 [5], in the assay on HT-29 and with M21 [6] were 3.9 µM, 2.3 µM and 1.4 µM, respectively. The result in the assay with M21 [4] was Active.
On to `CCNC(=O)Nc1ccc2c(c1)CCC2`, for which the outcome with MCF7 [5], in the assay on HT-29 and in the assay with M21 [6] was inactive.
With `O=C(CCl)NC(=O)Nc1ccc(C2CCCCC2)cc1`, the figures for the Activity in the assay on MCF7 [1], in the assay with MCF7 [2] and with MCF7 [3] were 24%, 51% and 25%, respectively. In addition, the GI50 in the assay with MCF7 [5] was 1.5 µM; in the assay with HT-29 it was 2.3 µM; with M21 [6], 0.9 µM. The outcome with M21 [4] was Active.
As for `O=C(NCCCl)Nc1cccc(Oc2ccccc2)c1`, the result in the assay on M21 [7] was inactive.
In the case of `c1ccc(Oc2ccc(NC3=NCCO3)cc2)cc1`, the results for the GI50 in the assay on MCF7 [5], in the assay on HT-29 and in the assay with M21 [6] were 3.5 µM, 2 µM and 3.1 µM, respectively. The outcome with M21 [4] and in the assay on M21 [7] was inactive.
On to `CC(C)(C)c1ccc(NC(=O)NC(=O)CCl)cc1`, for which the Activity in the assay on MCF7 [1] came out at 19%; with MCF7 [2], 20%; with MCF7 [3] it was 61%. Moreover, the outcome in the assay on M21 [4] was Active.
Regarding `O=C(CCl)NC(=O)Nc1cccc(Oc2ccccc2)c1`, the GI50 in the assay on MCF7 [5] is 8.1 µM; with HT-29, 5.2 µM; in the assay with M21 [6] it was 5.3 µM. For the same compound, the result in the assay on M21 [4] was Active.
As to `C1COC(NC2C3CC4CC(C3)CC2C4)=N1` (centres undefined), the GI50 in the assay with MCF7 [5] was 24.1 µM; with HT-29, 53.4 µM; in the assay on M21 [6] it was 60.7 µM. Moreover, the outcome with M21 [7] was Active.
With `O=C(NCCCl)Nc1ccc(OCc2ccccc2)cc1`, the GI50 with MCF7 [5] turned out to be 79.7 µM; in the assay on HT-29, 37.5 µM. Further, the outcome in the assay on M21 [6] and in the assay on M21 [7] was inactive.
As for `c1ccc(COc2cccc(NC3=NCCO3)c2)cc1`, the GI50 was found to be 2.6 µM with MCF7 [5], 0.8 µM in the assay with HT-29 and 1.5 µM in the assay on M21 [6]. For the same compound, in the assay on M21 [4], the outcome was inactive.
In the same order, the values of `O=C(CCl)NC(=O)Nc1ccc(OCc2ccccc2)cc1` are 4.6 µM, 2.6 µM, 5.1 µM and “inactive”.
As for `O=C(CCl)NC(=O)Nc1ccc(OC2CCCCCC2)cc1`, the Activity with MCF7 [1] is 11%; in the assay on MCF7 [2], 30%; in the assay on MCF7 [3] it was 59%. For the same compound, the GI50 was determined as 3.6 µM with MCF7 [5], 2.3 µM with HT-29 and 5 µM in the assay with M21 [6]. Also, the outcome in the assay on M21 [4] was Active.
For `O=C(CCl)NC(=O)Nc1ccc(OC2CCCCC2)cc1`, the Activity was 10% with MCF7 [1], 20% in the assay with MCF7 [2] and 70% in the assay on MCF7 [3]. Moreover, the GI50 with MCF7 [5] was 4.7 µM; in the assay on HT-29, 3.1 µM; with M21 [6], 5 µM. Further, the result with M21 [4] was Active.
Consider `c1ccc2c(c1)-c1ccccc1C2NC1=NCCO1`, for which the result in the assay with M21 [7] was Active.
For the compound `c1cc(C2CCCCC2)ccc1NC1=NCCO1`, the Activity with MCF7 [1] was found to be 11%; in the assay on MCF7 [2], 16%; in the assay on MCF7 [3], 73%. Further, the GI50 in the assay with MCF7 [5] was 17.5 µM; in the assay on HT-29, 12.8 µM; in the assay on M21 [6], 17.8 µM. The outcome in the assay with M21 [7] was Active.
Take `O=C(CCl)NC(=O)Nc1cccc(OC2CCCCC2)c1`: the Activity with MCF7 [1] is on record as 7%; with MCF7 [2], 20%; with MCF7 [3], 73%. The values for the GI50 with MCF7 [5], in the assay with HT-29 and in the assay on M21 [6] were 6.3 µM, 3.8 µM and 2.7 µM, respectively. Also, the outcome in the assay on M21 [4] was Active.
Turning to `CCNC(=O)Nc1ccc(OC2CCCCC2)cc1`, the outcome in the assay on MCF7 [5], in the assay with HT-29 and in the assay with M21 [6] was inactive.
As to `O=C(NCCCl)NC1C2CC3CC(C2)CC1C3` (centres undefined), the GI50 with MCF7 [5] was determined as 11.3 µM; with HT-29, 50.6 µM. The result in the assay with M21 [6] and in the assay with M21 [7] was inactive.
Turning to `O=C(CCl)NC(=O)NC1c2ccccc2-c2ccccc21`, in the assay on M21 [4], the result was inactive.
In the case of `c1cc(OC2CCCCC2)ccc1NC1=NCCO1`, the Activity worked out at 5% in the assay with MCF7 [1], 13% in the assay with MCF7 [2] and 82% in the assay with MCF7 [3]. The GI50 with MCF7 [5] was 19.1 µM; in the assay with HT-29, 12.6 µM; in the assay on M21 [6] it was 20.8 µM. Further, the outcome in the assay on M21 [7] was Active.
In the case of `Ic1ccc(NC2=NCCO2)cc1`, the Activity is recorded as 76% in the assay with MCF7 [1], 10% with MCF7 [2] and 14% in the assay on MCF7 [3]. Besides, the result in the assay on M21 [4] was Active.
In the case of `O=C(CCl)NC(=O)Nc1cccc(OC2CCCCCC2)c1`, the Activity in the assay with MCF7 [1] was 11%; with MCF7 [2] it was 31%; with MCF7 [3], 58%. The GI50 in the assay with MCF7 [5] came to 7.2 µM; with HT-29 it was 6.9 µM; in the assay with M21 [6] it was 4.2 µM. In the assay on M21 [4], the outcome was Active.
As to `O=C(CCl)NC(=O)Nc1ccc2c(c1)CCC2`, the outcome with M21 [4] was Active.
Same read-out and setting: under `Cc1ccc(NC(=O)NC(=O)CCl)cc1C` stands “inactive”.
As to `Cc1ccc(NC2=NCCO2)cc1`, the outcome in the assay on M21 [7] was inactive.
On to `O=C(CCl)NC(=O)Nc1cccc(OCc2ccccc2)c1`, for which the GI50 with MCF7 [5] was determined as 6.2 µM; with HT-29 it was 6.5 µM; in the assay on M21 [6], 4.5 µM. Also, in the assay on M21 [4], the outcome was inactive.
For `O=C(NCCCl)NC1c2ccccc2-c2ccccc21`, the outcome in the assay with M21 [7] was Active.
With `c1cc(OC2CCCC2)ccc1NC1=NCCO1`, the values for the Activity in the assay on MCF7 [1], in the assay on MCF7 [2] and in the assay with MCF7 [3] were 7%, 23% and 70%, respectively. Also, the GI50 in the assay with MCF7 [5] came out at 23.1 µM; in the assay on HT-29 it was 16.1 µM; in the assay on M21 [6] it was 21.1 µM. Besides, in the assay on M21 [7], the outcome was Active.
Take `c1ccc2cc(NC3=NCCO3)ccc2c1`: the GI50 in the assay with MCF7 [5] was 4.5 µM; in the assay with HT-29, 2 µM; with M21 [6], 3.5 µM. Moreover, the result in the assay with M21 [4] and with M21 [7] was Active.
`O=C(CCl)NC(=O)Nc1ccc(OC2CCCC2)cc1`: the values for the Activity in the assay with MCF7 [1], with MCF7 [2] and in the assay with MCF7 [3] were 9%, 33% and 58%, respectively. Also, the GI50 worked out at 3.9 µM with MCF7 [5], 3.1 µM in the assay with HT-29 and 2.9 µM in the assay with M21 [6]. Besides, the result in the assay with M21 [4] was Active.
Take `Cc1ccc(NC(=O)NC(=O)CCl)cc1`: in the assay with M21 [4], the outcome was Active.
`c1cc(OC2CCCCCC2)ccc1NC1=NCCO1`: the Activity with MCF7 [1] is listed as 4%; in the assay on MCF7 [2], 14%; with MCF7 [3], 82%. Moreover, the results for the GI50 in the assay with MCF7 [5], in the assay on HT-29 and with M21 [6] were 26.8 µM, 16.6 µM and 27.1 µM, respectively. Further, in the assay with M21 [7], the outcome was Active.
`O=C(CCl)NC(=O)Nc1ccc(I)cc1`: the Activity in the assay on MCF7 [1] is 10%; in the assay with MCF7 [2] it was 22%; with MCF7 [3] it was 68%. In addition, in the assay with M21 [4], the result was Active.
As for `CCNC(=O)Nc1cccc(OC2CCCCCC2)c1`, the outcome in the assay with MCF7 [5], with HT-29 and in the assay on M21 [6] was inactive.
With `O=C(CCl)NC(=O)Nc1ccc2ccccc2c1`, the GI50 with MCF7 [5] worked out at 7.6 µM; with HT-29, 4.9 µM; in the assay on M21 [6] it was 3.7 µM. Also, the outcome with M21 [4] was inactive.
